The text below walks through data of ChEMBL document CHEMBL3399971.

One may read the IC50 as the midpoint of a concentration-inhibition curve.

Data set [1] can be described thus: Selectivity index, ratio of MNCC against mouse BV2 cells to IC50 for mGluR5 in mouse BV2 cells. Format: functional, BV-2.
Data set [2] has as its target Metabotropic glutamate receptor 5 (Mus musculus, UniProt Q3UVX5). Description: Positive allosteric modulator activity at mGluR5 in mouse BV2 cells assessed as inhibition of nitric oxide production pre-treated 1 hr before lipopolysaccharide stimulation and measured 24 hrs post lipopolysaccharide stimulation by Griess reagent assay. Format: cell-based, BV-2. A digest of the protocol:
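BV2 microglia grown in DMEM plus 10% FBS at 37°C, 5% CO2. Pretreated 1 h with compound in 0.02% DMSO (final), then stimulated with LPS 50 ng/ml for 24 h. Read-out is supernatant nitrite by Griess reagent as a proxy for NO. IC50 is the mean of three independent experiments.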
In general terms: Griess reagent forms a coloured azo dye with nitrite.

A short description of data set [3]: Cytotoxicity against mouse BV2 cells by CytoTox96 non-radioactive cytotoxicity assay. Format: cell-based, BV-2. Conditions: for MNTC: BV2 cells, read-out: MNCC. A digest of the protocol: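 BV2 murine microglia in DMEM with 10% FBS, 37°C, 5% CO2. Compounds in 0.02% DMSO (final) added 1 h before LPS (50 ng/ml), 24 h co-incubation. Viability by CytoTox96 non-radioactive kit. Value is the highest concentration without obvious cytotoxicity.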

Molecules are shown by their SMILES.

Metabotropic glutamate receptor 5, sequence (Q3UVX5 whole entry): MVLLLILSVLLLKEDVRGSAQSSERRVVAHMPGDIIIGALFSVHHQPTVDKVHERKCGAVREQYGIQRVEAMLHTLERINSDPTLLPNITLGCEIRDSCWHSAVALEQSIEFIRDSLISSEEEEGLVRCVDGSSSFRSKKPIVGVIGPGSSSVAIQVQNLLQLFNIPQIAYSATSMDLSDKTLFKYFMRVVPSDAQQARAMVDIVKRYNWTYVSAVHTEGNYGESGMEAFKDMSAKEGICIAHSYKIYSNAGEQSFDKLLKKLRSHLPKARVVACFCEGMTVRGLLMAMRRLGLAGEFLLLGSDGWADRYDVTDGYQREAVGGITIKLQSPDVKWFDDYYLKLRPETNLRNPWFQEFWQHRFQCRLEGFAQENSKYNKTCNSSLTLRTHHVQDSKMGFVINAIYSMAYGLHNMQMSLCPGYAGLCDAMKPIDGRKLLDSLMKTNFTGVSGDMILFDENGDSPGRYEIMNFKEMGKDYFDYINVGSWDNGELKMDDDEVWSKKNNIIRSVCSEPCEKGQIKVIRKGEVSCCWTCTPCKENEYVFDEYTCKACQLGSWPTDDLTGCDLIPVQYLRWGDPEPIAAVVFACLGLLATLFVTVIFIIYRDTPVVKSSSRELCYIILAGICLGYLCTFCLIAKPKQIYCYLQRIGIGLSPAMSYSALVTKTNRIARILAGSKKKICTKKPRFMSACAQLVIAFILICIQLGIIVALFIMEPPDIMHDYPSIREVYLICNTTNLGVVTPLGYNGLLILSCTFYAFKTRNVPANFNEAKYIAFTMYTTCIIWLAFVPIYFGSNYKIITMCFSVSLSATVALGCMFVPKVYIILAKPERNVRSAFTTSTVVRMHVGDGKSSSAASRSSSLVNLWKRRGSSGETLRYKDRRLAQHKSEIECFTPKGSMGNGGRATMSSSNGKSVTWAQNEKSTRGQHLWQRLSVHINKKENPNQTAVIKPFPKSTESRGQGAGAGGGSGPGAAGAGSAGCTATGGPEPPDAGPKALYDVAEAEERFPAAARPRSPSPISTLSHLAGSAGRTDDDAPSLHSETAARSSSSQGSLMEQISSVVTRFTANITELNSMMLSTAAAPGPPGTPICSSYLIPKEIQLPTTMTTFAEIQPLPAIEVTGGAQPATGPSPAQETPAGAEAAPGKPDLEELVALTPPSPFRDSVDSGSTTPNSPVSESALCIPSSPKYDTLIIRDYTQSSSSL

Take `O=C(Nc1nc2ccccc2[nH]1)c1ccc(F)cc1`: the “Selectivity Index” value in data set [1] came to 67.1. Further, the IC50 in data set [2] (read-out: IC50) was found to be 15 µM. Besides, the MNTC in data set [3] came to 1 mM.
For `O=C(Nc1nc2ccccc2[nH]1)c1ccc([N+](=O)[O-])cc1` the same measures were 9.2, 33 µM and 0.3 mM.
For `O=C(Nc1nc2ccccc2[nH]1)c1ccccc1F`, the “Selectivity Index” value in data set [1] is listed as 28. Moreover, the IC50 in data set [2] (read-out: IC50) came to 36 µM. Also, the MNTC in data set [3] came out at 1 mM.
The like results for `O=C(Nc1nc2ccccc2[nH]1)c1cccc(Cl)c1` were, in that order, 34.6, 29 µM and 1 mM.
The like results for `CN(C)c1cccc(C(=O)Nc2nc3ccccc3[nH]2)c1` were, in that order, 14.7, 20 µM and 0.3 mM.
As to `O=C(Nc1nc2ccccc2[nH]1)C1CCC1`, the “Selectivity Index” value in data set [1] is 3.97. The IC50 in data set [2] (read-out: IC50) came to 15 µM. Moreover, the MNTC in data set [3] was found to be 0.06 mM.
For `COc1cccc(C(=O)Nc2nc3ccccc3[nH]2)c1` the same measures were 8.06, 120 µM and 1 mM.
With `COc1ccc(C(=O)Nc2nc3ccccc3[nH]2)cc1`, in data set [1], the “Selectivity Index” value came to 10.1. Also, in data set [2] (read-out: IC50), the IC50 turned out to be 100 µM. Further, in data set [3], the MNTC was determined as 1 mM.
Turning to `O=C(Nc1nc2ccccc2[nH]1)c1cccc([N+](=O)[O-])c1`, the IC50 in data set [2] (read-out: IC50) stood at 29 µM. The MNTC in data set [3] was 1 mM.
On to `O=C(Nc1nc2ccccc2[nH]1)c1ccccc1`, for which the “Selectivity Index” value in data set [1] is listed as 6.17. For the same compound, the IC50 in data set [2] (read-out: IC50) was 160 µM. Moreover, the MNTC in data set [3] stood at 1 mM.
Consider `O=C(Nc1nc2ccccc2[nH]1)c1ccccc1Cl`, for which the “Selectivity Index” value in data set [1] is 2.67. In data set [2] (read-out: IC50), the IC50 turned out to be 110 µM. The MNTC in data set [3] was found to be 0.3 mM.
For `O=C(Nc1nc2ccccc2[nH]1)c1ccccc1C(F)(F)F` the same measures were 11.3, 88 µM and 1 mM.
As for `O=C(Nc1nc2ccccc2[nH]1)c1ccccn1`, in data set [2] (bv-2), the IC50 result was “ND(Insoluble)”. Moreover, the MNCC result in data set [3] (bv-2) is listed as “ND(Insoluble)”.
`CN(C(=O)c1cccc(Cl)c1)c1nc2ccccc2[nH]1`: the “Selectivity Index” value in data set [1] was found to be 4.85. Also, the IC50 in data set [2] (read-out: IC50) amounted to 210 µM. Moreover, the MNTC in data set [3] was 1 mM.
For the compound `O=C(Sc1nc2ccccc2[nH]1)c1cccc(Cl)c1`, the “Selectivity Index” value in data set [1] worked out at 6.36. Further, the IC50 in data set [2] (read-out: IC50) amounted to 160 µM. Besides, the MNTC in data set [3] is 1 mM.
For `O=C(Nc1nc2ccccc2[nH]1)c1cccc(C(F)(F)F)c1` the same measures were 17.2, 12 µM and 0.2 mM.
The like results for `O=C(Nc1nc2ccccc2[nH]1)c1ccc(C(F)(F)F)cc1` were, in that order, 16.9, 59 µM and 1 mM.
Take `O=C(Nc1nc2ccccc2[nH]1)c1ccncc1`: in data set [3], the MNTC worked out at 1 mM.
Regarding `O=C(Nc1nc2ccccc2[nH]1)c1cc(Cl)ccc1Cl`, the “Selectivity Index” value in data set [1] was determined as 8.33. Moreover, the IC50 in data set [2] (read-out: IC50) came out at 12 µM. For the same compound, the MNTC in data set [3] turned out to be 0.1 mM.
The like results for `O=C(Nc1nc2ccccc2[nH]1)c1cc(C(F)(F)F)ccc1C(F)(F)F` were, in that order, 1.74, 34 µM and 0.06 mM.
The like results for `O=C(Nc1nc2ccccc2[nH]1)c1ccc(Cl)c(Cl)c1` were, in that order, 10.2, 9.8 µM and 0.1 mM.
For `O=C(Nc1nc2ccccc2[nH]1)c1cc(Cl)cc(Cl)c1` the same measures were 125, 6.4 µM and 0.8 mM.
In the case of `COc1cc(C(=O)Nc2nc3ccccc3[nH]2)ccc1S(N)(=O)=O`, the “Selectivity Index” value in data set [1] is on record as 6.59. Moreover, in data set [2] (read-out: IC50), the IC50 came out at 150 µM. In data set [3], the MNTC is 1 mM.
Regarding `O=C(/C=C/c1ccncc1)Nc1nc2ccccc2[nH]1`, in data set [1], the “Selectivity Index” value worked out at 44.8. Further, the IC50 in data set [2] (read-out: IC50) was 22 µM. Also, the MNTC in data set [3] was 1 mM.
The like results for `O=C(Nc1nc2ccccc2[nH]1)C1CCCCC1` were, in that order, 24.1, 42 µM and 1 mM.
In the case of `Fc1cccc(/C=N/N=C/c2cccc(F)c2)c1`, in data set [3], the MNTC worked out at 0.5 mM.
Consider `O=C(Nc1nc2ccccc2[nH]1)c1ccc(Cl)cc1`, for which the “Selectivity Index” value in data set [1] is 40.4. Also, the IC50 in data set [2] (read-out: IC50) is 25 µM. For the same compound, in data set [3], the MNTC was 1 mM.
